Data reported in publication PMC5982514 (Biochemistry, 2018).

How the values were obtained:
Assay type in all cases: biochemical
BTK (GST fusion) = BTK (GST fusion) (Homo sapiens, UniProt Q06187); experiment: Michaelis-Menten kinetic analysis, BTK
Method in brief: (§1)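 GST-fused kinases were expressed in HEK293T and purified on glutathione Sepharose, then used at 0.3 ng/μL. Peptides (Lys-substituted C-termini) were titrated from 1 to 150 μM with 50 μM [γ-33P]ATP (0.025 μCi/μL) in HEPES pH 7.5/NaCl/MgCl2/DTT/Tween 20 buffer at 30 °C. Aliquots at 10–30 min went onto P81 paper for phosphorimaging. kcat/Km came from a Michaelis–Menten fit or the linear slope (≤75 μM). Three experiments.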

Src (GST fusion) = Src (GST fusion) (Homo sapiens, UniProt P12931); experiment: Michaelis-Menten kinetic analysis, Src; details: consensus peptides of ref [15]
Method in brief: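 GST-SRC from HEK293T, glutathione-Sepharose purified, 0.3 ng/μL final. Peptides with C-terminal Gly→Lys at 1–150 μM, in HEPES pH 7.5/NaCl/MgCl2/DTT/Tween 20 with 50 μM [γ-33P]ATP at 30 °C. Aliquots at 10, 20 and 30 min spotted on P81, H3PO4-washed, phosphorimaged. Initial rates fit to Michaelis–Menten, or kcat/Km from linear slope (≤75 μM); mean ± SEM of three experiments.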

Abl = Abl (Homo sapiens, UniProt P00519); experiment: Michaelis-Menten kinetic analysis, Abl; details: for catalytic parameters compared with consensus peptides: consensus peptides of ref [15]
Chain of Abl (P00519 whole entry): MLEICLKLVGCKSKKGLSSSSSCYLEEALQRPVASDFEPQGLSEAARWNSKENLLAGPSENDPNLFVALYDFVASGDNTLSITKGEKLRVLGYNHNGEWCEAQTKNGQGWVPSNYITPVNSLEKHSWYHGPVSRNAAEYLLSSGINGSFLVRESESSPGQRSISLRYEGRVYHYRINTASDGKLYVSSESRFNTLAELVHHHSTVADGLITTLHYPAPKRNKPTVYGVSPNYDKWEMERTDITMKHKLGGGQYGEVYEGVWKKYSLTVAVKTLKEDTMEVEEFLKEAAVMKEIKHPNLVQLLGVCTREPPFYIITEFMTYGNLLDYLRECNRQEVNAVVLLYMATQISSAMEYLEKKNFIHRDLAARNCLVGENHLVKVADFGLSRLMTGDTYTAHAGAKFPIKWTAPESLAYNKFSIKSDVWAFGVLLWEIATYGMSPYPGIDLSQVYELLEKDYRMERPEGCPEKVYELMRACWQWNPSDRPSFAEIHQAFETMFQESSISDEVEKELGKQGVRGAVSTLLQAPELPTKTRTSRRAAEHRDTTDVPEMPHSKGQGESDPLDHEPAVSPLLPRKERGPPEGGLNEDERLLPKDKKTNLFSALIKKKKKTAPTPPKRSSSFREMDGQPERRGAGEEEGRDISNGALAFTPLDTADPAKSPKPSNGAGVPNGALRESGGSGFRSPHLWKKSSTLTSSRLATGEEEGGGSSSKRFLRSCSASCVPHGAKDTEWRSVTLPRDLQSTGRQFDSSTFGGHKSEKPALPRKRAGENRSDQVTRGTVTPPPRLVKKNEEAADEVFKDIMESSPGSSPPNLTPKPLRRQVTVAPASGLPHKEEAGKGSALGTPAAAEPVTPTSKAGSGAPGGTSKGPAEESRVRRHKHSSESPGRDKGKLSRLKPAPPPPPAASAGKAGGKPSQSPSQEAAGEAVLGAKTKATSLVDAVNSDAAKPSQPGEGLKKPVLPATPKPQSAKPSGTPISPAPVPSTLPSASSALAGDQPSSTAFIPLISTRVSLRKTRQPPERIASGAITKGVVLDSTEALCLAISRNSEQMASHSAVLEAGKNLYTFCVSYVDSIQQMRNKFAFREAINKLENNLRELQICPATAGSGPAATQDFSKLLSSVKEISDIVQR

[1] = tested on: BTK, SYK, ABL, SRC, ALK, EGFR and FLT3; experiment: Kinetic analysis across seven PTKs; details: for substrate activity for all kinases tested: panel screen and seven PTKs
Method in brief: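 Kinetics on seven kinases. Final enzyme: 0.3 ng/μL ABL/BTK/SRC/SYK, 1.5 ng/μL FLT3, 2.7 ng/μL ALK/EGFR. Lys-modified peptides at 1–150 μM with 50 μM [γ-33P]ATP, 30 °C; spotted on P81 at 10/20/30 min. Michaelis–Menten fit, or kcat/Km from linear slope (≤75 μM); three runs (FLT3 two).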

FLT3 (GST-FLT3^564–993) = target: T1, FLT3 (GST-FLT3^564–993) (Homo sapiens, UniProt P36888); experiment: Michaelis-Menten kinetic analysis, FLT3; details: kcat/Km of peptide 2 over peptide 5, mean±sem, two experiments
T1 sequence (P36888 564-993): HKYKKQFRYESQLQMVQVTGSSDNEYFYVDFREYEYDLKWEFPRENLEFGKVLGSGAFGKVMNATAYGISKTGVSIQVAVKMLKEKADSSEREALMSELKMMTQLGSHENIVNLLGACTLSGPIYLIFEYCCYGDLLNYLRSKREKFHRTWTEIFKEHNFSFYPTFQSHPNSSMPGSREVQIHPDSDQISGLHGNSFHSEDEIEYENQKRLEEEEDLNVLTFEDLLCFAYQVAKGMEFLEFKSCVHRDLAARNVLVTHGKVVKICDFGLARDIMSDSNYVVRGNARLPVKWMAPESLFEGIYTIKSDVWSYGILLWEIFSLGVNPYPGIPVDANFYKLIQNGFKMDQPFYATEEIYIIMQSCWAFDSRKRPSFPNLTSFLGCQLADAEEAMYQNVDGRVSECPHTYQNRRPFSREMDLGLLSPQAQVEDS
Method in brief: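 GST-FLT3 (residues 564–993) was expressed in HEK293T, glutathione-purified and used at 1.5 ng/μL. Peptides at 1–150 μM were reacted with 50 μM [γ-33P]ATP (0.025 μCi/μL) in 50 mM HEPES pH 7.5, 10 mM MgCl2, 1 mM DTT at 30 °C. Timepoints at 10, 20 and 30 min were spotted on P81 paper and phosphorimaged. Initial rates were fitted to Michaelis–Menten, or kcat/Km was derived from the slope up to 75 μM. Two experiments.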

EGFR (His6-EGFR^672–998) = EGFR (His6-EGFR^672–998) (Homo sapiens, UniProt P00533); experiment: Michaelis-Menten kinetic analysis, EGFR
Method in brief: (§2)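 His6-tagged intracellular kinase domains were expressed and purified from Sf9 cells and used at 2.7 ng/μL final. Peptides were varied over 1–150 μM with 50 μM [γ-33P]ATP (0.025 μCi/μL) in pH 7.5 HEPES buffer containing 10 mM MgCl2 at 30 °C. Aliquots taken at 10, 20 and 30 min were captured on P81 paper, washed in 75 mM H3PO4 and phosphorimaged. Rates were fitted to Michaelis–Menten, or kcat/Km was taken from the linear slope (≤75 μM). Three experiments.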

Syk (GST fusion) = Syk (GST fusion) (Homo sapiens, UniProt P43405); experiment: Michaelis-Menten kinetic analysis, Syk; details: kcat/Km of peptide 2 over peptide 5, mean±sem, three experiments
Method in brief: as §1

ALK (His6-ALK^1090–1416) = ALK (His6-ALK^1090–1416) (Homo sapiens, UniProt Q9UM73); experiment: Michaelis-Menten kinetic analysis, ALK; details: kcat/Km of peptide 2 over peptide 5, mean±sem, three experiments
Chain of ALK (His6-ALK^1090–1416) (Q9UM73 1090-1416): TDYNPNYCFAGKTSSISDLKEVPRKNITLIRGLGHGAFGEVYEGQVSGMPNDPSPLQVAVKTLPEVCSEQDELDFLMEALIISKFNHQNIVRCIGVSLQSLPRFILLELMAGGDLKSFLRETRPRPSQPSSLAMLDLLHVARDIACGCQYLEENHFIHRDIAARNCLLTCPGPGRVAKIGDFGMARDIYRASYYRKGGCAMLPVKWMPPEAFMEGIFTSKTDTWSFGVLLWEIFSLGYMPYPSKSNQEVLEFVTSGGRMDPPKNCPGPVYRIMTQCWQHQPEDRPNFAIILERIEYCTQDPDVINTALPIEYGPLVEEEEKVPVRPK
Method in brief: as §2

[2] = kcat/Km of peptide 2 over peptide 5, mean±sem, three experiments

Chain of BTK (GST fusion) (Q06187 whole entry, the tested form may be a part): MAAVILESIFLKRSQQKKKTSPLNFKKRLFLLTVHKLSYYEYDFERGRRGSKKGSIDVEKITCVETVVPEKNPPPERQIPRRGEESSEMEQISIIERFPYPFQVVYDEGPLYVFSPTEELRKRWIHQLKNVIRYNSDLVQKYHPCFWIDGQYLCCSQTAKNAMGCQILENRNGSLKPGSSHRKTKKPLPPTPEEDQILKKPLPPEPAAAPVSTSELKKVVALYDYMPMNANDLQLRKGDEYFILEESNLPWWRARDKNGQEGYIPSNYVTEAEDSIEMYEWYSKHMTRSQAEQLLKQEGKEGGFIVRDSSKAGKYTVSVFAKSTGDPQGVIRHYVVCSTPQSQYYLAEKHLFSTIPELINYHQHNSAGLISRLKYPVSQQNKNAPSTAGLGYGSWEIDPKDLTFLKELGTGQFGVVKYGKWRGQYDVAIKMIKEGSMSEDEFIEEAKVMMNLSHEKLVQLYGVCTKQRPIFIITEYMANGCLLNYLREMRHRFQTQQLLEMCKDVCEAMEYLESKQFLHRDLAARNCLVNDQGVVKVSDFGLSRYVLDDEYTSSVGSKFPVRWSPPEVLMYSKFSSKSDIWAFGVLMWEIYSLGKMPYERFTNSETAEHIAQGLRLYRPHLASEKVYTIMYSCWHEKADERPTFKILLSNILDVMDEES

kinase preference between peptides 2 and 5 (BTK (GST fusion); specificity constant) | kinase preference between peptides 2 and 5 (Abl; specificity constant) | Sequence | catalytic parameters compared with consensus peptides (Src (GST fusion)) | catalytic parameters compared with consensus peptides (Abl) | preference of NRTKs ([1]; NRTKs among the kinases examined, peptide 5 vs peptide 2) | substrate activity for all kinases tested [1] | 2/5 kcat/Km ratio (BTK (GST fusion); [2]) | 2/5 kcat/Km ratio (FLT3 (GST-FLT3^564–993)) | 2/5 kcat/Km ratio (EGFR (His6-EGFR^672–998); [2]) | kinase preference between peptides 2 and 5 (EGFR (His6-EGFR^672–998); specificity constant) | 2/5 kcat/Km ratio (Abl; [2]) | 2/5 kcat/Km ratio (Syk (GST fusion)) | preference of RTKs ([1]; RTKs among the kinases examined, generally, peptide 2 vs peptide 5) | 2/5 kcat/Km ratio (ALK (His6-ALK^1090–1416))
more substantial preference | more substantial preference | DEAIYATVA [Peptide 5] | rivaled those determined with consensus peptides | rivaled those determined with consensus peptides | the reverse preference was seen for NRTKs | successful substrates for all kinases tested | – | – | – | – | – | – | – | –
– | – | EDPIYVTLE [Peptide 2] | rivaled those determined with consensus peptides | rivaled those determined with consensus peptides | – | successful substrates for all kinases tested | 0.31 ± 0.01 | 1.43 ± 0.07 | 5.8 ± 0.2 | more substantial preference | 0.13 ± 0.01 | 1.8 ± 0.2 | generally preferred over peptide 5 for RTKs | 1.23 ± 0.02
